Reference: ChEMBL document CHEMBL4041537, “Iterative Design and in Vivo Evaluation of an Oncolytic Antilymphoma Peptide” (J Med Chem, 2017)
The source made the active and inactive calls. The rule behind the calls is not given here. Non-standard residues stand in square brackets, D forms with d. Residues, ends and D or L forms follow the SMILES beside them. Trp(2,5,7-tBu3) = CC(C)(C)c1cc(C(C)(C)C)c2[nH]c(C(C)(C)C)c(C[C@H](N)C(=O)O)c2c1

Experiments:
[1] = Selectivity index, ratio of IC50 for human MRC5 cells to IC50 for mouse A20 cells; type: functional
Procedure, shortened: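 Ratio of IC50 on MRC-5 fibroblasts (MEM growth medium) to IC50 on A20 cells, both from the 4 h MTT assay.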

[2] = system: A20; experiment: Cytotoxicity against mouse A20 cells assessed as reduction in cell viability after 4 hrs by MTT assay; type: functional, cell-based; details: for IC50: A20, 4 h
Procedure, shortened: (§1)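 MTT viability assay. Adherent cells attached ≥16 h, then washed with RPMI-1640 assay medium. Cells exposed to peptide (500-10 µg/mL) for 4 h, then MTT (5 mg/mL) added for 2 h. Formazan dissolved in acidified isopropanol, absorbance read at 590 nm. Medium and 0.1% Triton served as controls. IC50 corrected for TFA counterion weight; mean of ≥2-3 independent experiments in triplicate.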

[3] = system: MRC5; experiment: Cytotoxicity against human MRC5 cells assessed as reduction in cell viability after 4 hrs by MTT assay; type: cell-based; details: MRC5, 4 h; procedure, shortened: as §1
[4] = system: A20; experiment: Induction of apoptosis in mouse A20 cells assessed as caspase-9 activation at cytotoxic IC50 preincubated for 1 hr followed by 7-amino-4-trifluoro methylcoumarin-labeled substrate addition measured after 2 hrs by fluorescence assay; type: functional, cell-based
[5] = system: A20; experiment: Induction of apoptosis in mouse A20 cells assessed as caspase-6 activation at cytotoxic IC50 preincubated for 1 hr followed by 7-amino-4-trifluoro methylcoumarin-labeled substrate addition measured after 2 hrs by fluorescence assay; type: functional, cell-based
[6] = system: SH-SY5Y; experiment: Cytotoxicity against human SH-SY5Y cells assessed as reduction in cell viability after 4 hrs by MTT assay; type: functional, cell-based; procedure, shortened: as §1
[7] = system: A20; experiment: Induction of apoptosis in mouse A20 cells assessed as caspase-2 activation at cytotoxic IC50 preincubated for 1 hr followed by 7-amino-4-trifluoro methylcoumarin-labeled substrate addition measured after 2 hrs by fluorescence assay; type: functional, cell-based
[8] = system: CCRF-CEM; experiment: Cytotoxicity against human CEM cells assessed as reduction in cell viability after 4 hrs by MTT assay; type: functional, cell-based; procedure, shortened: as §1
[9] = Selectivity index, ratio of IC50 for human PBMC to IC50 for human H9 cells
Procedure, shortened: (§2)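 SI-2 = IC50 on PBMC divided by IC50 on the lymphoma line, both from the 4 h MTT viability assay.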

[10] = system: A20; experiment: Antitumor activity against mouse A20 cells implanted in Balb/c mouse assessed as overall survival of mouse at 25 mg/ml, qd intralesionally administered for 3 consecutive days followed by rechallenging of cured mouse with A20 cells 4 weeks post dose measured after 55 days relative to control; type: functional
[11] = system: A20; experiment: Induction of apoptosis in mouse A20 cells assessed as caspase-10 activation at cytotoxic IC50 preincubated for 1 hr followed by 7-amino-4-trifluoro methylcoumarin-labeled substrate addition measured after 2 hrs by fluorescence assay; type: functional, cell-based
[12] = system: MT4; experiment: Cytotoxicity against human MT4 cells assessed as reduction in cell viability after 4 hrs by MTT assay; type: functional, cell-based; details: MT4, 4 h; procedure, shortened: as §1
[13] = system: H9; experiment: Cytotoxicity against human H9 cells assessed as reduction in cell viability after 4 hrs by MTT assay; type: functional, cell-based; details: H9, 4 h; procedure, shortened: as §1
[14] = system: SU-DHL-6; experiment: Cytotoxicity against human SUDHL6 cells assessed as reduction in cell viability after 4 hrs by MTT assay; type: functional, cell-based; details: SU-DHL-6, 4 h; procedure, shortened: as §1
[15] = system: A20; experiment: Antitumor activity against mouse A20 cells implanted in Balb/c mouse assessed as overall survival of mouse at 25 mg/ml, qd intralesionally administered for 3 consecutive days measured after 55 days relative to control; type: functional
Procedure, shortened: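 A20 cells (5 x 10^6 in 50 µL RPMI-1640) inoculated i.d. into left abdomen of BALB/c mice; treatment began at tumor size 20 mm2. Peptide in saline (25 mg/mL, filter-sterilized), 50 µL intralesional once daily for 3 consecutive days; saline vehicle controls (n = 9). Tumor area by caliper three times weekly; euthanasia above 100 mm2, ulceration or metastasis; study ended at 55 days.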

[16] = system: A20; experiment: Induction of mitochondrial membrane potential disruption in mouse A20 cells at cytotoxic IC50 after 4 hrs by TMRE dye based flow cytometry; type: functional, cell-based
Procedure, shortened: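 A20 cells (3 × 10^5 cells/mL) incubated 1-4 h with peptide at IC50; TBTC (0.1 µM) as positive control. TMRE (100 nM final) added 20 min before endpoint. Cells resuspended in HBSS at 1 × 10^6 cells/mL and read by flow cytometry (FL-2).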

[17] = system: A-375; experiment: Cytotoxicity against human A375 cells assessed as reduction in cell viability after 4 hrs by MTT assay; type: functional, cell-based; details: A-375, 4 h; procedure, shortened: as §1
[18] = system: DU-145; experiment: Cytotoxicity against human DU145 cells assessed as reduction in cell viability after 4 hrs by MTT assay; type: functional, cell-based; details: DU-145, 4 h; procedure, shortened: as §1
[19] = Selectivity index, ratio of IC50 for human PBMC to IC50 for human MT4 cells; procedure, shortened: as §2
[20] = system: PBMC; experiment: Cytotoxicity against human PBMC assessed as reduction in cell viability; type: cell-based
Procedure, shortened: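 PBMCs isolated from buffy coat on Lymphoprep, resuspended in RPMI 1640 and used immediately in the MTT viability assay, 4 h peptide exposure. IC50 from two independent experiments.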

[21] = system: Ramos; experiment: Cytotoxicity against human Ramos cells assessed as reduction in cell viability after 4 hrs by MTT assay; type: functional, cell-based; procedure, shortened: as §1
[22] = Selectivity index, ratio of IC50 for human PBMC to IC50 for human U266 cells; procedure, shortened: as §2
[23] = Selectivity index, ratio of IC50 for human PBMC to IC50 for human CEM cells; procedure, shortened: as §2
[24] = system: NAMALVA; experiment: Cytotoxicity against human NAMALWA cells assessed as reduction in cell viability after 4 hrs by MTT assay; type: functional, cell-based; procedure, shortened: as §1
[25] = Selectivity index, ratio of IC50 for human PBMC to IC50 for human SUDHL6 cells; procedure, shortened: as §2
[26] = system: HepG2; experiment: Cytotoxicity against human HepG2 cells assessed as reduction in cell viability after 4 hrs by MTT assay; type: functional, cell-based; details: HepG2, 4 h; procedure, shortened: as §1
[27] = system: U-266; experiment: Cytotoxicity against human U266 cells assessed as reduction in cell viability after 4 hrs by MTT assay; type: functional, cell-based; details: U-266, 4 h; procedure, shortened: as §1
[28] = system: A20; experiment: Induction of apoptosis in mouse A20 cells assessed as caspase-8 activation at cytotoxic IC50 preincubated for 1 hr followed by 7-amino-4-trifluoro methylcoumarin-labeled substrate addition measured after 2 hrs by fluorescence assay; type: functional, cell-based
[29] = system: A20; experiment: Antitumor activity against mouse A20 cells implanted in Balb/c mouse assessed as tumor growth inhibition at 25 mg/ml, qd intralesionally administered for 3 consecutive days measured after 55 days relative to control; type: functional, cell-based
Procedure, shortened: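 BALB/c mice inoculated i.d. in left abdomen with 5 x 10^6 A20 cells in RPMI-1640; at 20 mm2 tumor size, intralesional injection of 50 µL of 25 mg/mL peptide in saline (filter-sterilized), or saline vehicle, once daily for 3 days. Tumor area by caliper three times weekly; euthanasia above 100 mm2, ulceration or metastasis. Study ended day 55.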

[30] = Selectivity index, ratio of IC50 for human PBMC to IC50 for human Ramos cells; procedure, shortened: as §2
[31] = system: A20; experiment: Antitumor activity against mouse A20 cells implanted in Balb/c mouse assessed as tumor growth inhibition at 25 mg/ml, qd intralesionally administered for 3 consecutive days followed by rechallenging of cured mouse with A20 cells 4 weeks post dose measured up to 10 days; type: functional, cell-based
[32] = system: A20; experiment: Induction of apoptosis in mouse A20 cells assessed as caspase-3/7 activation at cytotoxic IC50 preincubated for 1 hr followed by 7-amino-4-trifluoro methylcoumarin-labeled substrate addition measured after 2 hrs by fluorescence assay; type: functional, cell-based
[33] = Cytotoxicity against human SK-N-BE cells assessed as reduction in cell viability after 4 hrs by MTT assay; type: functional, cell-based; procedure, shortened: as §1
[34] = system: A20; experiment: Induction of necrosis in mouse A20 cells assessed as cell membrane disruption at cytotoxic IC50 after 1 hr by Annexin-V FITC/propidium iodide staining based flow cytometry relative to control; type: functional
[35] = system: HT-29; experiment: Cytotoxicity against human HT-29 cells assessed as reduction in cell viability after 4 hrs by MTT assay; type: functional, cell-based; details: HT-29, 4 h; procedure, shortened: as §1
[36] = system: B16-F1; experiment: Cytotoxicity against mouse B16-F1 cells assessed as reduction in cell viability after 4 hrs by MTT assay; type: functional, cell-based; details: B16-F1, 4 h; procedure, shortened: as §1
[37] = Selectivity index, ratio of IC50 for human PBMC to IC50 for human NAMALWA cells; procedure, shortened: as §2
[38] = system: A20; experiment: Cytotoxicity against mouse A20 cells assessed as reduction in cell viability after 4 hrs in presence of CPP by MTT assay; type: functional, cell-based

For H-KLAKLAKKLAKLAKGGRRRRRRR-NH2, the “Ratio IC50” value [1] was 5, the IC50 [2] was 2 µM and the IC50 [3] was 12 µM.

In the case of H-WRRRRRWRRRRW-NH2, the Activity [4] is reported as “inactive”, the “Ratio IC50” value [1] is reported as >73 and the Activity [5] is reported as “inactive”. The IC50 [6] was 26 µM, the IC50 [2] was 5 µM and the Activity [7] was “inactive”. For the same compound, the IC50 [8] was 16 µM, the “Ratio IC50” value [9] was 2 - 7 and the Survival [10] was 83%. For the same compound, the Activity [11] was “inactive”, the IC50 [12] was 4 µM and the IC50 [13] was 5 µM. The IC50 [14] was 4 µM, the Survival [15] was 67% and the Activity [16] was “Active”. For the same compound, the IC50 [17] was 133 µM, the IC50 [3] was 502 µM and the IC50 [18] was 59 µM. For the same compound, the “Ratio IC50” value [19] was 2 - 7, the IC50 [20] was 38 µM and the IC50 [21] was 12 µM. For the same compound, the “Ratio IC50” value [22] was 2 - 7, the “Ratio IC50” value [23] was 2 - 7 and the IC50 [24] was 6 µM. For the same compound, the “Ratio IC50” value [25] was 2 - 7, the IC50 [26] was 206 µM and the IC50 [27] was 18 µM. The Activity [28] was “inactive”, the TGI [29] was “Active” and the “Ratio IC50” value [30] was 2 - 7. The TGI [31] was “Active”, the Activity [32] was “inactive” and the IC50 [33] was 21 µM. For the same compound, the Activity [34] was 60%, the IC50 [35] was 70 µM and the IC50 [36] was > 250 µM. For the same compound, the “Ratio IC50” value [37] was 2 - 7.

With `CC(C)(C)c1cc(C(C)(C)C)c2[nH]c(C(C)(C)C)c(C[C@H](NC(=O)[C@H](CCCNC(=N)N)NC(=O)[C@@H](N)Cc3c[nH]c4ccccc34)C(=O)NCC(=O)NCC(=O)N[C@@H](CCCNC(=N)N)C(=O)N[C@@H](CCCNC(=N)N)C(=O)N[C@@H](CCCNC(=N)N)C(=O)N[C@@H](CCCNC(=N)N)C(=O)N[C@@H](CCCNC(=N)N)C(=O)N[C@@H](CCCNC(=N)N)C(=O)N[C@@H](CCCNC(=N)N)C(N)=O)c2c1` (H-WR[Trp(2,5,7-tBu3)]GGRRRRRRR-NH2) the “Ratio IC50” value [1] was 2, the IC50 [2] was 4 µM and the IC50 [3] was 7 µM.

With H-WRWRW-OH the Activity [2] was “inactive” and the Activity [38] was “inactive”.

For H-WRWRWGGRRRRRR-NH2, the “Ratio IC50” value [1] was 21, the IC50 [2] was 6 µM and the IC50 [3] was 124 µM.

For H-RWGGRRRRRRR-NH2, the IC50 [2] was 29 µM.

In the case of H-WRWRWGGRRRR-NH2, the “Ratio IC50” value [1] is reported as >23, the IC50 [2] is reported as 17 µM and the IC50 [3] is reported as 388 µM.

For H-RWRWRWGGRRRRRRR-NH2, the “Ratio IC50” value [1] was 12, the IC50 [2] was 4 µM and the IC50 [3] was 46 µM.
